ChEMBL document CHEMBL4219029, “Impact of Target Warhead and Linkage Vector on Inducing Protein Degradation: Comparison of Bromodomain and Extra-Terminal (BET) Degraders Derived from Triazolodiazepine (JQ1) and Tetrahydroquinoline (I-BET726) BET Inhibitor Scaffolds” (J Med Chem, 2018)
Activity calls are given as the source filed them. No cut-off for these calls is given here.

How the values were obtained:
[1] = target: T1, von Hippel-Lindau disease tumor suppressor/Bromodomain-containing protein 4 (Homo sapiens, UniProt O60885+P40337); experiment: Proteolysis targeting chimera activity in human HeLa cells assessed as induction of VCB-mediated delivery of BRD4 short isoform for protein degradation by proteasome by measuring drug level causing 50% cellular protein depletion incubated for 24 hrs by Western blotting method; format: cell-based
[2] = system: HL-60; experiment: Antiproliferative activity against human HL60 cells after 48 hrs by CellTiter-Glo luminescent cell viability assay; format: functional, cell-based; conditions: HL-60, 48 h
In short: (§1)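 Cells in RPMI with 10% FBS, L-glutamine, penicillin and streptomycin at 37 °C, 5% CO2. Seeded at 3 × 10^5 per mL and exposed to a range of compound concentrations or 0.05% DMSO for 48 h. Viability read by CellTiter-Glo luminescence. EC50 from curve fitting; errors reflect fit quality.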

[3] = system: MV4-11; experiment: Antiproliferative activity against human MV4-11 cells after 48 hrs by CellTiter-Glo luminescent cell viability assay; format: functional, cell-based; conditions: MV4-11, 48 h; in short: as §1
[4] = target: Bromodomain-containing protein 4 (Homo sapiens, UniProt O60885); experiment: Binding affinity to N-terminal His6-tagged recombinant human Brd4 BD2 expressed in Escherichia coli BL21 (DE3) assessed as compound binary complex formation by isothermal titration calorimetry-based assay
In short: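 ITC at 25 °C, stirred, in 20 mM Bis-Tris propane, 150 mM NaCl, 1 mM TCEP, pH 7.4, with 0.2% or 3% DMSO depending on scaffold. Bromodomain titrated into PROTAC (20 μM in cell, halved for poorly soluble compounds) over 19 injections. Single-binding-site fit gave n, Kd and ΔH.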

[5] = target: von Hippel-Lindau disease tumor suppressor/Bromodomain-containing protein 4/Elongin-B/Elongin-C (Homo sapiens, UniProt O60885+P40337+Q15369+Q15370); experiment: (§2) Induction of interaction of N-terminal His6-tagged recombinant human VHL (54 to 213 residues)/elongin C (17 to 112 residues)/elongin B (1 to 104 residues) co-expressed in Escherichia coli BL21 (DE3) with recombinant human Brd4 BD2 assessed as VCB/BRD4/compound ternary complex formation by isothermal titration calorimetry-based assay
[6] = target: T1, von Hippel-Lindau disease tumor suppressor/Bromodomain-containing protein 4; experiment: Proteolysis targeting chimera activity in human HeLa cells assessed as induction of VCB-mediated delivery of BRD4 long isoform for protein degradation by proteasome by measuring drug level causing 50% cellular protein depletion incubated for 24 hrs by Western blotting method; format: cell-based
[7] = target: T2, von Hippel-Lindau disease tumor suppressor/Bromodomain-containing protein 3/Elongin-B/Elongin-C (Homo sapiens, UniProt Q15059+P40337+Q15370+Q15369); experiment: Proteolysis targeting chimera activity in human HeLa cells assessed as induction of VCB-mediated delivery of BRD3 for protein degradation by proteasome by measuring drug level causing 50% cellular protein depletion incubated for 24 hrs by Western blotting method; format: cell-based
[8] = target: Von Hippel-Lindau disease tumor suppressor/Elongin B/Elongin C (Homo sapiens, UniProt P40337); experiment: Binding affinity to N-terminal His6-tagged recombinant human VHL (54 to 213 residues)/elongin C (17 to 112 residues)/elongin B (1 to 104 residues) expressed in Escherichia coli BL21 (DE3) assessed as compound binary complex formation by isothermal titration calorimetry-based assay
[9] = target: T1, von Hippel-Lindau disease tumor suppressor/Bromodomain-containing protein 4; experiment: Proteolysis targeting chimera activity in human HeLa cells assessed as induction of VCB-mediated delivery of BRD4 short isoform for protein degradation by proteasome at 1 to 10 uM incubated for 24 hrs by Western blotting method; format: cell-based
In short: (§3)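 HeLa cells seeded at 3 × 10^5 per well and treated the next day for 24 h. Lysed in RIPA buffer with protease inhibitors, Benzonase and 0.5 mM MgCl2, then immunoblotted. Bands normalized to β-actin and quantified against DMSO control. Dmax is the largest depletion across concentrations. Two biological replicates.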

[10] = target: T1, von Hippel-Lindau disease tumor suppressor/Bromodomain-containing protein 4; experiment: Proteolysis targeting chimera activity in human HeLa cells assessed as induction of VCB-mediated delivery of BRD4 long isoform for protein degradation by proteasome at 1 to 10 uM incubated for 24 hrs by Western blotting method; format: cell-based; in short: as §3
[11] = target: T2, von Hippel-Lindau disease tumor suppressor/Bromodomain-containing protein 3/Elongin-B/Elongin-C; experiment: Proteolysis targeting chimera activity in human HeLa cells assessed as induction of VCB-mediated delivery of BRD3 for protein degradation by proteasome at 1 to 10 uM incubated for 24 hrs by Western blotting method; format: cell-based; in short: as §3
[12] = target: T3, von Hippel-Lindau disease tumor suppressor/Bromodomain-containing protein 2/Elongin-B/Elongin-C (Homo sapiens) (UniProt P25440+P40337+Q15370+Q15369); experiment: Proteolysis targeting chimera activity in human HeLa cells assessed as induction of VCB-mediated delivery of BRD2 for protein degradation by proteasome at 1 to 10 uM incubated for 24 hrs by Western blotting method; format: cell-based; in short: as §3
[13] = target: T1, von Hippel-Lindau disease tumor suppressor/Bromodomain-containing protein 4; experiment: Proteolysis targeting chimera activity in human HeLa cells assessed as induction of VCB-mediated delivery of BRD4 short isoform for protein degradation by proteasome at 1 to 10 uM incubated for 6 hrs by Western blotting method; format: cell-based
In short: (§4)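 HeLa cells seeded at 3 × 10^5 per well and treated the next day for 6 h. RIPA lysates (protease inhibitors, Benzonase, 0.5 mM MgCl2) immunoblotted. Band intensities normalized to β-actin and expressed relative to DMSO vehicle.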

[14] = target: T1, von Hippel-Lindau disease tumor suppressor/Bromodomain-containing protein 4; experiment: Proteolysis targeting chimera activity in human HeLa cells assessed as induction of VCB-mediated delivery of BRD4 long isoform for protein degradation by proteasome at 1 to 10 uM incubated for 6 hrs by Western blotting method; format: cell-based; in short: as §4
[15] = target: T2, von Hippel-Lindau disease tumor suppressor/Bromodomain-containing protein 3/Elongin-B/Elongin-C; experiment: Proteolysis targeting chimera activity in human HeLa cells assessed as induction of VCB-mediated delivery of BRD3 for protein degradation by proteasome at 1 to 10 uM incubated for 6 hrs by Western blotting method; format: cell-based; in short: as §4
[16] = target: T3, von Hippel-Lindau disease tumor suppressor/Bromodomain-containing protein 2/Elongin-B/Elongin-C (Homo sapiens); experiment: Proteolysis targeting chimera activity in human HeLa cells assessed as induction of VCB-mediated delivery of BRD2 for protein degradation by proteasome at 1 to 10 uM incubated for 6 hrs by Western blotting method; format: cell-based; in short: as §4
[17] = target: von Hippel-Lindau disease tumor suppressor/Bromodomain-containing protein 2/Elongin-B/Elongin-C (Homo sapiens, UniProt P25440+P40337+Q15369+Q15370); experiment: as §2, with “Brd2 BD1” for “Brd4 BD2”, “VCB/BRD2/compound” for “VCB/BRD4/compound”

Row | SMILES | pDC50 [1] | EC50 [2] | Emax [2] | Emax [3] | Kd [4] | Kd [5] | EC50 [3] | also measured
1 | Cc1ncsc1-c1ccc(CNC(=O)[C@@H]2C[C@@H](O)CN2C(=O)[C@@H](NC(=O)COCCOCCOCCOCCNC(=O)C[C@@H]2N=C(c3ccc(Cl)cc3)c3c(sc(C)c3C)-n3c(C)nnc32)C(C)(C)C)cc1 | 8.4 | 1260 nM | 91.7% | 95.2% | 27 nM | 15 nM | – | –
2 | CC(=O)N1c2ccc(-c3ccc(C(=O)O)cc3)cc2[C@H](Nc2ccc(Cl)cc2)C[C@@H]1C | – | – | 82.4% | 73.3% | – | – | – | –
3 | Cc1ncsc1-c1ccc(CNC(=O)[C@@H]2C[C@@H](O)CN2C(=O)[C@@H](NC(=O)COCCOCCOCCNC(=O)C[C@@H]2N=C(c3ccc(Cl)cc3)c3c(sc(C)c3C)-n3c(C)nnc32)C(C)(C)C)cc1 | – | 219 nM | 92% | – | – | – | 26.9 nM | –
4 | Cc1sc2c(c1C)C(c1ccc(Cl)cc1)=N[C@@H](CC(=O)Nc1ccc(OCCOCCOCCOCCNc3cccc4c3C(=O)N(C3CCC(=O)NC3=O)C4=O)cc1)c1nnc(C)n1-2 (stereo not given in full) | – | – | 88% | – | – | – | – | –
5 | Cc1ncsc1-c1ccc(CNC(=O)[C@@H]2C[C@@H](O)CN2C(=O)[C@@H](NC(=O)COCCOCCNC(=O)C[C@@H]2N=C(c3ccc(Cl)cc3)c3c(sc(C)c3C)-n3c(C)nnc32)C(C)(C)C)cc1 | – | 1450 nM | 91.4% | 91.4% | 17 nM | 26 nM | 178 nM | –
6 | CC(=O)N1c2ccc(-c3ccc(C(=O)NCCOCCOCC(=O)N[C@H](C(=O)N4C[C@H](O)C[C@H]4C(=O)NCc4ccc(-c5scnc5C)cc4)C(C)(C)C)cc3)cc2[C@H](Nc2ccc(Cl)cc2)C[C@@H]1C | 6.9 | 676 nM | 96.6% | 88.1% | 3 nM | 781 nM | 575 nM | pDC50 [6]: 6.7; pDC50 [7]: 6.8; Kd [8]: 116 nM
7 | CC(=O)N1c2ccc(-c3ccc(C(=O)NCCOCCOCCOCCOCC(=O)N[C@H](C(=O)N4C[C@H](O)C[C@H]4C(=O)NCc4ccc(-c5scnc5C)cc4)C(C)(C)C)cc3)cc2[C@H](Nc2ccc(Cl)cc2)C[C@@H]1C | 8.1 | 427 nM | 98.3% | 96.4% | 8 nM | 183 nM | 83.2 nM | Activity [1]: Dose-dependent effect; Activity [6]: Dose-dependent effect; pDC50 [6]: 7.5; Activity [7]: Dose-dependent effect; pDC50 [7]: 7.7; Kd [8]: 109 nM; Activity [9]: inactive; Activity [10]: inactive; Activity [11]: inactive; Activity [12]: inactive; Activity [13]: inactive; Activity [14]: inactive; Activity [15]: inactive; Activity [16]: inactive; Kd [17]: 330 nM
